{"data": "Published values pooled from the literature", "SLC47A2": "Multidrug and toxin extrusion protein 2 (SLC47A2, Homo sapiens, UniProt Q86VL8)", "ABCB1": "ATP-dependent translocase ABCB1 (ABCB1, Homo sapiens, UniProt P08183)"}
{"SMILES": "CN/C(=N/CCSCc1nc[nH]c1C)NC#N", "target": "SLC47A2", "test": "transporter uptake, inhibitor", "system": "HEK293", "setting": "100 µM, 2 min", "measurement": "inhibition", "result": "76%"}
{"SMILES": "COCCc1ccc(OCC(O)CNC(C)C)cc1 (centres unmarked)", "target": "ABCB1", "system": "MDCK-MDR1", "setting": "5 µM", "measurement": "efflux ratio", "result": 0.981}
{"SMILES": "CC[C@H](C)C(=O)N1CCC(NC(=O)Nc2ccc(OC(F)(F)F)c(F)c2)CC1", "target": "ABCB1", "test": "transporter efflux, inhibitor, fluorescence", "setting": "10 µM", "measurement": "inhibition", "result": "< 25%"}
{"SMILES": "CCOc1cc2ncc(C#N)c(Nc3ccc(OCc4ccccn4)c(Cl)c3)c2cc1NC(=O)/C=C/CN(C)C", "target": "ABCB1", "system": "MDCK-MDR1, Caco-2", "setting": "1 µM, 1 h, pH 7.4", "measurement": "efflux ratio", "result": 6.37}
{"SMILES": "C[C@]12CCCN1CC1=NNC(=O)c3cc(F)cc4[nH]c2c1c34", "target": "ABCB1", "system": "MDCK-MDR1", "setting": "10 µM", "measurement": "Papp A→B", "result": "25.5 ×10⁻⁶ cm/s"}
{"SMILES": "C[C@H]1O[C@@H](O[C@H]2[C@@H](O)C[C@H](O[C@H]3[C@@H](O)C[C@H](O[C@H]4CC[C@@]5(C)[C@H](CC[C@@H]6[C@@H]5C[C@@H](O)[C@]5(C)[C@@H](C7=CC(=O)OC7)CC[C@]65O)C4)O[C@@H]3C)O[C@@H]2C)C[C@H](O)[C@@H]1O", "target": "ABCB1", "system": "human, plasma", "setting": "oral, 0.5 mg", "measurement": "half-life", "result": "42.5 h"}
{"SMILES": "CCc1cc(/C(C)=N/OCc2ccc(C3CCCCC3)c(C(F)(F)F)c2)ccc1CN1CC(C(=O)O)C1", "target": "Cytochrome P450 2A6 (CYP2A6, Homo sapiens, UniProt P11509)", "test": "enzyme activity, inhibitor", "system": "human, liver microsomes", "setting": "200 µM, 20 min", "measurement": "inhibition", "result": "30.6%"}
{"SMILES": "CC1(C)CCC2(CC1)N[C@@H](C(=O)N[C@@H]1CC[C@@H](C(N)=O)OC1)[C@H](c1ccnc(Cl)c1F)[C@]21C(=O)Nc2cc(Cl)ccc21", "target": "ABCB1", "system": "Caco-2", "setting": "3 µM, 2 h", "measurement": "efflux ratio", "result": 14.1}
{"SMILES": "C=C[C@H]1C[N@@]2CC[C@H]1C[C@@H]2[C@@H](O)c1ccnc2ccc(OC)cc12", "target": "ABCB1", "system": "MDCK-MDR1", "setting": "5 µM", "measurement": "Papp B→A", "result": "40.6 ×10⁻⁶ cm/s"}
{"SMILES": "O=C(O)CSc1nnc(Br)n1-c1ccc(C2CC2)c2ccccc12", "target": "SLC47A2", "test": "transporter uptake, inhibitor", "system": "HEK293", "setting": "10 µM, 2 min", "measurement": "inhibition", "result": "-16%"}
{"SMILES": "Nc1nc(NC2CC2)c2ncn([C@H]3C=C[C@@H](CO)C3)c2n1", "target": "SLC47A2", "test": "transporter uptake, inhibitor", "measurement": "IC50", "result": "> 500 µM"}
